Experimental data collected from several papers.
Lines come from different studies, so protocols differ.
CSF1R: Macrophage colony-stimulating factor 1 receptor (CSF1R, Homo sapiens, UniProt P07333)
CSF1R autoinhibited: Macrophage colony-stimulating factor 1 receptor, autoinhibited (CSF1R, Homo sapiens, UniProt P07333)

The remaining activity of `Cc1sc(C(=O)NC2COC2)cc1-n1cc(NC(=O)Nc2c(F)cccc2Cl)cn1` is reported as 103% (CSF1R; enzyme activity, inhibitor; 10 µM).
`CCN(CC)CCNC(=O)c1c(C)[nH]c(/C=C2\C(=O)Nc3ccc(F)cc32)c1C` has an inhibition of 98% (CSF1R; cell-free assay; 10 µM).
With `CN(CCCC(F)(F)F)c1nccc(-c2cnn3ncccc23)n1` the remaining binding was 100% (CSF1R autoinhibited; binding; 1 µM).
For `CN(C(=O)c1ccccc1)c1cc(N(C)c2ccc3c(c2)CCc2ccc(C(=O)NCCN4CCOCC4)cc2C3=O)ccc1F`, the remaining binding was 98% (CSF1R; cell-free assay, competition with immobilised ligand; 1 µM).
For `CC(C)(O)[C@H]1CC[C@H](Nc2ccc3ncc(-c4cccc(C(F)(F)F)c4)n3n2)CC1`, the remaining activity was 89.7% (CSF1R; enzyme activity, inhibitor; 1 µM).
For `COc1cc2nccc(Oc3ccc(NC(=O)c4c5n(n(-c6ccc(F)cc6)c4=O)CCCC5)cc3)c2cc1OC`, the inhibition was 38% (CSF1R; enzyme activity, inhibitor; 0.1 µM).
With `O=C(CSc1nc2nccnc2c(=O)n1CCc1ccccc1)Nc1nccs1` the inhibition was 13% (CSF1R; enzyme activity, inhibitor; 10 µM).
With `CN(C)c1nccc(-c2cnn3ncccc23)n1` the remaining binding was 100% (CSF1R autoinhibited; binding; 1 µM).
The remaining activity of `Cc1ccc(NC(=O)c2ccc(CN3CCN(C)CC3)cc2)cc1Nc1nccc(-c2cncc(-c3oncc3C)c2)n1` is reported as ≤ 50% (CSF1R; enzyme activity, inhibitor; 0.5 µM).
For `CCCOc1ccc(OC)c(F)c1C(=O)c1ccc(C(=O)N[C@@H]2CNC[C@H]2NC(=O)c2ccc3[nH]ncc3c2)cc1`, the remaining activity was 27% (CSF1R; enzyme activity, inhibitor; 10 µM).
`CC(C)(C)c1nc(-c2cccc(NS(=O)(=O)c3c(F)cccc3F)c2F)c(-c2ccnc(N)n2)s1` has a remaining activity of 109% (CSF1R; enzyme activity, inhibitor, radiometric; 1 µM).
`O=S(=O)(c1cccc2cnccc12)N1CCCNCC1` gave a remaining signal of 97.9% (CSF1R; cell-free assay; 0.5 µM).
`CO[C@@H](C)c1c(Nc2ccc([C@@H](N(C)C(=O)C3CCS(=O)(=O)CC3)C(F)(F)F)cc2)cnc2cc(Cl)nn12` has a remaining binding of 88% (CSF1R autoinhibited; cell-free assay, competition with immobilised ligand; 1 µM).
The remaining activity of `Cc1cnc(NC2CCOCC2)nc1-n1cnc(C(=O)NC(CN)c2cc(F)cc(Cl)c2)c1` (stereo not shown) is reported as 101% (Macrophage colony-stimulating factor 1 receptor (CSF1R, Homo sapiens, UniProt P07333, Y969C); enzyme activity, inhibitor, radiometric; 1 µM).
For `CS(=O)(=O)N1CCCC(NC(=O)[C@H](CCC2CCCCC2)NC(=O)c2ccc(CNC(=O)c3cnc4ccccn34)cc2)C1` (stereo partly shown), the remaining binding was 100% (CSF1R autoinhibited; cell-free assay, competition with immobilised ligand; 0.1 µM).
`COc1cc2ncnc(Nc3ccc(Oc4ccccc4)cc3C)c2cc1OC` has an inhibition of 24% (CSF1R; enzyme activity, inhibitor; 1 µM).
With `c1ccc(-c2n[nH]c3c2oc2ccccc23)cc1` the remaining signal was 78.1% (CSF1R; cell-free assay; 0.5 µM).
`C[C@@H]1CCN(c2nccc(-c3cnn4ncccc34)n2)C1` gave a remaining binding of 100% (CSF1R; binding; 1 µM).
With `Cc1ccc(NC(=O)c2ccc(C)c(C(F)(F)F)c2)cc1C#Cc1nn(C2CCC(O)CC2)c2ncnc(N)c12` (stereo not shown) the remaining signal was 4% (CSF1R; cell-free assay; 10 µM).
The activity vs control of `Cc1cc(NC(=O)c2cccc3cc(-c4cccc5[nH]nc(N)c45)ccc23)ccc1F` is reported as 7% (CSF1R; enzyme activity, inhibitor; 0.1 µM).
With `Oc1cccc(-c2nc(N3CCOCC3)c3oc4ncccc4c3n2)c1` the remaining signal was 108% (CSF1R; cell-free assay; 0.5 µM).
With `CCN(CC)c1ccc(C2=NNC(=O)CC2C)cc1[N+](=O)[O-]` (stereo not shown) the remaining activity was 114% (CSF1R; enzyme activity, inhibitor; 10 µM).
The remaining binding of `CN(C)c1nccc(-c2cnc3ncccn23)n1` is reported as 65% (CSF1R autoinhibited; binding; 1 µM).
`CCS(=O)(=O)c1cc2cc(C[C@@](O)(CC(C)(C)c3ccc(F)cc3C(N)=O)C(F)(F)F)[nH]c2cn1` has a remaining binding of 94% (CSF1R autoinhibited; cell-free assay, competition with immobilised ligand; 1 µM).
`CNC(=O)c1cc2c(Oc3ccc(NC(=O)C4(C(=O)Nc5ccc(F)cc5)CC4)cc3)ccnc2cc1OC` gave an inhibition of 98% (CSF1R; enzyme activity, inhibitor, radiometric; 1 µM).
`O=C1NC(=O)c2cc(Nc3ccc(F)cc3)c(Nc3ccc(F)cc3)cc21` gave a remaining signal of 104% (CSF1R; cell-free assay; 0.5 µM).
`CCOC(=O)c1cc2cc(-c3cc(C(=O)NCc4ccc(C(=O)O)cc4)nn3C)ccc2[nH]1` has a remaining binding of 94% (CSF1R autoinhibited; cell-free assay, competition with immobilised ligand; 0.1 µM).
`Nc1ncnc2occ(-c3ccc(NC(=O)Nc4cc(C(F)(F)F)ccc4F)cc3)c12` gave a remaining signal of 0% (CSF1R; cell-free assay; 20 µM).
`COc1cc(-c2cn(C3CCc4c(F)cccc4N(CC(F)(F)F)C3=O)nn2)ccc1-n1cnc(C)c1` (stereo not shown) gave a remaining binding of 100% (CSF1R autoinhibited; cell-free assay, competition with immobilised ligand; 1 µM).
The remaining binding of `N[C@@H]1CCN(c2nccc(-c3cnn4ncccc34)n2)C1` is reported as 100% (CSF1R; binding; 1 µM).
For `O=C(N1CCS(=O)(=O)CC1)N1C[C@H](c2ccc(OC(F)(F)F)cc2)C[C@H](c2nc(C3CC3)no2)C1`, the remaining binding was 100% (CSF1R; cell-free assay, competition with immobilised ligand; 1 µM).
`CC/C(=N\NC(=O)NCc1cccc(O)c1)c1ccc(O)c(C)c1O` gave an inhibition of -4.4% (CSF1R; enzyme activity, inhibitor; 0.1 µM).
With `Cc1c(NC(=O)c2cc(C(N)=O)nc3cc(F)ccc23)c(C(F)(F)F)nn1Cc1ccc(C#N)cc1` the remaining binding was 83% (CSF1R; cell-free assay, competition with immobilised ligand; 1 µM).
For `CN(C)C1CCN(CC#Cc2nn(C3CCCC3)c3nc(NCc4ccccc4)ncc23)C1` (stereo not shown), the inhibition was 107% (CSF1R; enzyme activity, inhibitor, FRET; 10 µM).
